From PubChem
A selection: hits, their analogues and other compounds. The true share with any hit is near 2.1%.
Dynein transport: dynein cargo transport inhibition; 3617.4 mouse cells, GR-EGFP nuclear translocation imaging; test concentration mostly 20 µM; stimulated with dexamethasone, 1 µM; stronger effect = lower value; z-score, hits read low; 220,000 tested, 0.47% active;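 active = plate z-score of nuclear minus cytoplasmic receptor signal below a set negative limit, without overly bright fluorescence or cell loss, cut at about -3.5 in these data, passing the limit was not always enough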;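 note: z-score of nuclear minus cytoplasmic ring GR-EGFP intensity difference per well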
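Buffer or medium: tetracycline-free induction medium containing charcoal-stripped FBS / Reagent: dexamethasone agonist, 1.0 µM final, for 30 min / Technique: automated 10x imaging of fixed Hoechst-stained cells / Times: induction 48 h, compound 1 h, agonist 30 min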
Autophagy mod: modulators of autophagy | MEF GFP-LC3 puncta imaging; test concentration mostly 10 µM | calls only at 10 µM (by protocol) | 190,000 tested, 0.98% active | AID 463193;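 active = percentage of spot-positive cells more than 3 SD above its plate mean, without a fluorescence outlier flag or 80% toxicity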
Hsp70 act: Hsp70 transcriptional activation, primary screen | activation, % at 10 µM | HeLa Hsp70 promoter luciferase reporter, luminescence; scaled: vehicle 0, proteasome-inhibitor control 100% | 200,000 tested, 0.04% active;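 active = activation above the mean across all tested compounds plus 3 SD, cutoff set per campaign, cut at about 5.5% in these data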
bCat nuc transl: modulators of beta-catenin nuclear translocation. HeLa beta-catenin nuclear translocation, immunofluorescence imaging. nuclear translocation activity, % at 5 µM. 190,000 tested, 0.3% active. AID 1665;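 active = nuclear translocation activity above 50% at 5 µM, with a well cell count of 50 or more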;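 note: per-cell ratio of nuclear to cytoplasmic median beta-catenin stain intensity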
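Read-out: Nuclear/cytoplasmic beta-catenin signal ratio, % activation | Assay system: Human HeLa cell line | Times: 24 h compound exposure at 37°C, 5% CO2 | Signal: Fluorescence imaging of beta-catenin antibody stain plus DAPI | Dosing: 5 µM primary, 0.02–20 µM confirmation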
MT stabilize HCS: microtubule stabilizers in HeLa cells. HeLa tubulin immunostaining HCS, 24 h; share of cells brighter than vehicle mean+2SD. % tubulin-high responders, % at 10 µM. AID 2205. 200,000 tested, 0.83% active;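 active = plate Z-score above 3 for both tubulin-high and condensed-nucleus cell shares, with cell loss under 80%, at 10 µM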;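 note: anti alpha tubulin signal scored within the nucleus-defined area of each cell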
Large screens that a line does not name were inactive.

Cc1nc(N2CCCCC2)nc(N2CCCCC2)c1C=O	none
Cc1ccc(Nc2cc(=O)oc3ccccc23)c(C)c1	MT stabilize HCS 27
Cc1cc(C(=O)NCCCN2CCN(c3cc(Cl)ccc3C)CC2)n(-c2ccccc2)n1	none
CN(C(=S)NC1CCCCC1)C1(c2ccccc2Cl)CCCCC1=O (stereo not drawn)	Autophagy mod active
O=C(Nc1nc2ccc(Cl)cc2s1)[C@@H]1CCCN1C(=O)c1cccs1	none
CCOC(=O)c1[nH]c(C)c(C(=O)OCC(=O)N2CCc3ccccc32)c1C	none
COC(=O)c1ccc(CSc2nc(-c3ccc(OC)cc3)nc3c2c(=O)n(C)c(=O)n3C)o1	Autophagy mod active (no result: bCat nuc transl)
COc1ccc(N(C)S(=O)(=O)c2cccc3cccnc23)c(OC)c1	bCat nuc transl 56.4, MT stabilize HCS 54.8
CCOC(=O)c1[nH]c(C)c(C(=O)NCc2ccc(C)cc2)c1C	none (no result: bCat nuc transl)
CCOC(=O)c1c(C)[nH]c(C(=O)OCC(=O)N2CCc3ccccc32)c1C	Autophagy mod active
COc1ccc(C2=NNC(c3cccnc3)=Nc3ccc(OC)cc32)cc1	MT stabilize HCS 13.0
CC(C)N(Cc1nc(-c2ccccc2)no1)C(=O)C(C)(C)C	Autophagy mod active
CCOC(=O)c1[nH]c(C)c(C(=O)Nc2ccc(C)cc2C)c1C	MT stabilize HCS 16 (no result: Autophagy mod)
Cc1cc(N/N=C/c2ccccc2O)nc(-c2ccccc2O)n1	none
Cc1cc(/C=C2\NC(=S)N(C)C2=O)ccc1N1CCCC1	Autophagy mod active
CC(=O)C1=C(C)NC(SCC(=O)c2ccc(F)cc2)=C(C#N)C1c1ccco1 (stereo not drawn)	none
O=C1NC(CCc2ccccc2)C(=O)N1CCOc1ccccc1 (stereo not drawn)	none
CC(=O)N1CCc2cc(S(=O)(=O)N3c4ccccc4CC3C)ccc21 (stereo not drawn)	Autophagy mod active
CSc1ccc(/C=N/NC(=O)c2ccc(O)cc2)cc1	none
CCOc1ccc(Nc2nc(NCC3CCCO3)c3ccccc3n2)cc1 (stereo not drawn)	Autophagy mod active
O=c1c2ccc([N+](=O)[O-])cc2ncn1CCOc1cccc(Br)c1	Autophagy mod active
CN(C)c1cc(-c2ccc(Br)cc2)oc(=O)c1Cl	none (no result: Autophagy mod, Hsp70 act, MT stabilize HCS)
CC(C)c1nc2sc3c(SCC(N)=O)ncnc3c2c2c1CCC2	none (no result: Autophagy mod, Hsp70 act, MT stabilize HCS)
O=[N+]([O-])c1ccc(-n2nnnc2-c2ccccc2)cc1	none
O=C(Nc1cc(F)cc(F)c1)c1ccc(NCCc2ccccc2)c([N+](=O)[O-])c1	none
COc1ccc(C(=S)N2CCN(c3cccc(Cl)c3)CC2)c(OC)c1	bCat nuc transl 106.6, MT stabilize HCS 17.9
Cc1ccc(NC(=O)c2ccc(NCCc3ccccc3)c([N+](=O)[O-])c2)cc1F	Autophagy mod active
CCOC(=O)CSC1=C(C#N)C(c2ccccc2OC)CC(=O)N1 (stereo not drawn)	MT stabilize HCS 21
CCOC(=O)c1[nH]c(C)c(C(=O)Nc2ccccc2F)c1C	Autophagy mod active, MT stabilize HCS 34
CCN1C(=O)c2ccccc2S(=O)c2ccc(C(=O)N3CCOCC3)cc21 (stereo not drawn)	none (no result: Autophagy mod, Hsp70 act, MT stabilize HCS)
Cc1ccc(-c2nc3ccc(Cl)cc3n2OC(C)C(=O)O)cc1 (stereo not drawn)	none
Cc1ccc(C2NC(=O)c3ccccc3N2)s1 (stereo not drawn)	bCat nuc transl 94.2, MT stabilize HCS 43.1
N#C/C(=C(/O)Cc1ccccc1)P(=O)(c1ccccc1)c1ccccc1	none (no result: Autophagy mod, Hsp70 act, MT stabilize HCS)
CC(C)CN(CC(C)C)S(=O)(=O)N1CCC(C(=O)NCc2cccs2)CC1	none
COc1cc(C(=S)N2CCN(c3cccc(Cl)c3)CC2)ccc1O	bCat nuc transl 50.1, MT stabilize HCS 24.3
C/C(=N/N=C1\SCC(=O)N1c1ccccc1)c1ccc(C)cc1	none (no result: Autophagy mod, Hsp70 act, MT stabilize HCS)
CCCNC(=O)C12CCC(C)(c3nc4cc(C)c(C)cc4nc31)C2(C)C (stereo not drawn)	none
N#Cc1c(-c2ccccc2)cc(C2CC2)nc1SCC(=O)O	none
O=C(Nc1ccc2c(c1)OCO2)c1noc2c1CCCCC2	Autophagy mod active
COC(=O)NC1(C(=O)O)CCCC1	none (no result: Autophagy mod, Hsp70 act, MT stabilize HCS)
COc1ccc(NC(=O)COC(=O)c2ccc(S(=O)(=O)N(C)c3ccccc3OC)cc2)c(OC)c1	MT stabilize HCS 18.1
CSc1nc(C)c(Cc2ccccc2)c(=O)[nH]1	none
Cc1cccc(C2C3=C(Nc4[nH]n(-c5ccccc5)c(=O)c42)c2ccccc2C3=O)c1 (stereo not drawn)	Autophagy mod active
COc1ccc(-c2cc3ccccc3n2CC(O)CN2CCCCC2)cc1 (stereo not drawn)	none (no result: Autophagy mod, Hsp70 act, MT stabilize HCS)
CCOc1cccc(/C=C/c2cc(C(=O)O)c3ccccc3n2)c1OC	none (no result: Autophagy mod, Hsp70 act, MT stabilize HCS)
Cc1[nH]c2ccccc2c1C(=O)C(=O)NCc1cccs1	none
CC(=O)CSc1nnc(C(F)(F)F)n1C	none (no result: Autophagy mod, Hsp70 act, MT stabilize HCS)
CC1=CC(C)(C)N(S(=O)(=O)c2ccc(C)cc2)c2cc(C)ccc21	Autophagy mod active, MT stabilize HCS 20.5 (no result: bCat nuc transl)
CCCCOc1ccc2c(c1)/C(=C(\C(Cl)=C(Cl)Cl)[N+](=O)[O-])N2	MT stabilize HCS 9.9
Nc1nn(-c2ccccc2)c(N)c1N=Nc1ccccc1F	MT stabilize HCS 26
COc1ccc(-c2ccc([C@H]3[C@@H]4C=CCC[C@@]4(C)C(=O)N3Cc3ccccc3)c(F)c2)cc1OC	none (no result: Autophagy mod, Hsp70 act, MT stabilize HCS)
CC(C)n1cc(NC(=O)c2cc(-c3ccccc3)on2)cn1	MT stabilize HCS 28 (no result: bCat nuc transl)
O=C(O)c1cccc(COCC(F)(F)C(F)F)c1	Autophagy mod active
O=C(CSc1nc(-c2ccccc2)c(-c2ccccc2)[nH]1)NCc1ccco1	none (no result: bCat nuc transl)
Cc1noc(C)c1S(=O)(=O)Nc1ccc(O)c2c(=O)cc(-c3ccccc3Cl)oc12	none (no result: Autophagy mod, Hsp70 act, MT stabilize HCS)
Cc1c(NC(=O)c2cc(C3CC3)on2)c(=O)n(-c2ccccc2)n1C	Autophagy mod active (no result: bCat nuc transl)
CCOc1cc(N(CC)CC)ccc1/C=C(/C#N)c1nc2ccccc2[nH]1	Autophagy mod active
CCOC(=O)C1=c2/c(=C/c3ccccc3OC)c(N)c(C#N)n2C(=O)C(c2ccccc2OC)S1 (stereo not drawn)	Autophagy mod active (no result: bCat nuc transl)
Nc1cc(=O)[nH]c(SCC(=O)Nc2nc3ccc([N+](=O)[O-])cc3s2)n1	Autophagy mod active
CCOC(=O)C1CCN(c2c(NCCC(C)C)c(=O)c2=O)CC1	none (no result: Autophagy mod, Hsp70 act, MT stabilize HCS)
CC1CN(S(=O)(=O)c2ccc(C(=O)Nc3ccc(S(=O)(=O)Nc4ncccn4)cc3)cc2)CC(C)O1 (stereo not drawn)	none
CCc1nnc(N2C(=O)c3ccccc3C2(O)c2ccccc2)s1 (stereo not drawn)	none (no result: Autophagy mod, Hsp70 act, MT stabilize HCS)
CCOC(=O)C1=C(N)n2c(s/c(=C\c3cccs3)c2=O)=C(C(=O)OCC)C1c1cccs1 (stereo not drawn)	bCat nuc transl 99, MT stabilize HCS 45
O=C(Nc1cccnc1)c1cc(-c2ccccc2)on1	none
CN(C)c1ccccc1C(=O)c1ccccc1N(C)C	MT stabilize HCS 55 (no result: Autophagy mod)
